Source: paper PMC7931646 (The Journal of Experimental Medicine, 2021)

How the values were obtained:
[1] = Liver microsomal stability, mouse; assay type: in vitro ADME; settings: liver microsomes
In short: (§1)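 Test compound at 1 µM was incubated for 30 min with liver microsomes at 1 mg/ml (human, rat or mouse). Result is percent of parent compound remaining.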

[2] = Liver microsomal stability, human; assay type: in vitro ADME; settings: liver microsomes
In short: as §1

[3] = GLP cardiopulmonary safety pharmacology study in NHPs; assay type: in vivo, NHP; settings: NHPs, 10, 30 and 60 mg/kg
[4] = system: Pig-a mutant RBCs and RETs; assay: GLP 28-d in vivo Pig-a gene mutation study in rats; design: species or system rat; settings: 28 d, 6, 20, 60 mg/kg/d (males), 3, 10, 30 mg/kg/d (females)
In short: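 GLP study in male and female Sprague-Dawley rats, n = 5 per dose per sex. Test compound in 15% Labrasol:85% water was given by oral gavage for 28 d at 0, 6, 20 or 60 mg/kg/d (males) or 0, 3, 10 or 30 mg/kg/d (females). Peripheral blood was then analysed by flow cytometry for % reticulocytes, mutant-phenotype RBC frequency and mutant-phenotype RET frequency.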

[5] = Liver microsomal stability, rat; assay type: in vitro ADME; settings: liver microsomes
In short: as §1

[6] = Estimation of effective AUC and unbound Ceffective in rodents
[7] = Plasma protein binding, equilibrium dialysis; assay type: in vitro ADME; settings: mouse
In short: (§2)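 Equilibrium dialysis of test compound in human, rat or mouse plasma against buffer across a semipermeable membrane. Compound concentrations in both compartments were measured by LC/MS, and percent bound was derived from them.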

NK3 = NK3 (Homo sapiens, UniProt P29371); assay: CEREP off-target radioligand binding panel; settings: read-out: inhibition of ligand binding
Chain of NK3 (P29371 whole entry): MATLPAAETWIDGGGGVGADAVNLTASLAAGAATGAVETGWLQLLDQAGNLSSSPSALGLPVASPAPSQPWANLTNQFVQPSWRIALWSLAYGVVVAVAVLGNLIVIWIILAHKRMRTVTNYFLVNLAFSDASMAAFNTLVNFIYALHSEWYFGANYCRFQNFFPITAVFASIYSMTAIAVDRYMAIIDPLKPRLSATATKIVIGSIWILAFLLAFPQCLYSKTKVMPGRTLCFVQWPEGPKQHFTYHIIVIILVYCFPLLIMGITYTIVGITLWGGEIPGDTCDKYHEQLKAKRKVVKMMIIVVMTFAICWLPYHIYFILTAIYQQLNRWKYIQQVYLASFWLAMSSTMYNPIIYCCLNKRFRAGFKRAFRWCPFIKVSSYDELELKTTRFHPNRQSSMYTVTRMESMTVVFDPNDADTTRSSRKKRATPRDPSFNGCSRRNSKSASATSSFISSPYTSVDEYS
In short: (§3)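 CEREP secondary-pharmacology panel of 55 receptors, transporters and ion channels. Test compound at 10 µM was assessed for inhibition of binding of a radiolabelled reference ligand specific to each target. Result is percent inhibition of ligand binding.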

[8] = 7-d dose range-finding toxicity and toxicokinetic study in rats; assay type: in vivo, rat
dopamine D1 = dopamine D1 (Homo sapiens, UniProt P21728); assay: CEREP off-target radioligand binding panel; settings: read-out: inhibition of ligand binding
Chain of dopamine D1 (P21728 whole entry): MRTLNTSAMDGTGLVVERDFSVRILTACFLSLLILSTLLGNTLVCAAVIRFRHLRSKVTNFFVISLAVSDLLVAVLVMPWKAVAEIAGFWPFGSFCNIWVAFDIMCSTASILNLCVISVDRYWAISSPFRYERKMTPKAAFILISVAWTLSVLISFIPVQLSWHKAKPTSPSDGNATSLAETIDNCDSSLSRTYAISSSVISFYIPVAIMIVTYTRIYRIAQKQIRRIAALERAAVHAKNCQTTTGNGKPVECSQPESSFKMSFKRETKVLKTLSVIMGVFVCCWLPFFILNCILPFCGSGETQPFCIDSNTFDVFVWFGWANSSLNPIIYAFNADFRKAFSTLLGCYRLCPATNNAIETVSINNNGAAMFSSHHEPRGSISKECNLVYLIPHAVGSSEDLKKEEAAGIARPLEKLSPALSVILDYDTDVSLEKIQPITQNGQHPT
In short: as §3

MDR1-MDCK permeability = assay type: in vitro ADME; settings: dog
In short: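 Transport across MDR1-MDCK cell monolayers. Apparent permeability was measured in the apical-to-basolateral direction (× 10−6 cm/s). Efflux ratio was calculated as Papp B-A / Papp A-B.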

[9] = Necropsy, histopathology and weight gain in chronically treated PSAPP mice; assay type: in vivo, mouse; settings: chronic 25 mg/kg/d, 3 mo
In short: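 Female PSAPP mice, 9–10 per group, were dosed with vehicle (PEG 400/water/Tween 20) or test compound 25 mg/kg/d by oral gavage for 3 mo. Body weight was recorded three times weekly to monitor weight gain. Necropsy and histopathology followed the treatment period.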

[10] = Metabolite profile in hepatocytes; assay type: in vitro ADME; settings: metabolite profiling in five species (mouse, rat, dog, NHP, human)
In short: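 Test compound at 1 µM was incubated at 37°C for 4 h with cryopreserved hepatocytes from mouse, rat, dog, monkey or human. Metabolite masses and relative abundance came from HPLC/MS/MS peak areas. Structures were characterised by LC/MS/MS on a Q-Trap instrument.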

[11] = Kinetic aqueous solubility, PBS pH 7.4; assay type: physicochemical; settings: PBS buffer, pH 7.4, aqueous buffer, kinetic from dmso stock
In short: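 Kinetic solubility in PBS at pH 7.4, read by UV/Vis absorbance and reported in micromolar.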

[12] = Plasma protein binding, equilibrium dialysis; assay type: in vitro ADME; settings: human
In short: as §2

μ opioid receptors = μ opioid receptors (Homo sapiens, UniProt P35372); assay: CEREP off-target radioligand binding panel; settings: read-out: inhibition of ligand binding
Chain of μ opioid receptors (P35372 whole entry): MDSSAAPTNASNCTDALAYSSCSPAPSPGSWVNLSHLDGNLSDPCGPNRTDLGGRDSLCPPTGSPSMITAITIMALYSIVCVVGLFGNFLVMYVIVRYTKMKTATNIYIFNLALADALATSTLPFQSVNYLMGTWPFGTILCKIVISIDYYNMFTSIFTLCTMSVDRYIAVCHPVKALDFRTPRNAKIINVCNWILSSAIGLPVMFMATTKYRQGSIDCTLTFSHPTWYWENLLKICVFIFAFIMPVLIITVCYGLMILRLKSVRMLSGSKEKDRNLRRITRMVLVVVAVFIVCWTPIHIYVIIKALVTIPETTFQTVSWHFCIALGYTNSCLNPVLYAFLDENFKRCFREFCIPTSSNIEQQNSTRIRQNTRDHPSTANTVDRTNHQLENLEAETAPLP
In short: as §3

[13] = system: Aβ42 and Aβ40 levels in plasma and brain; assay: 9-d repeat-dose efficacy in C57BL/6J mice; assay type: in vivo, mouse; settings: 10 mg/kg/d for 9 d
CYP450 2C19 = CYP450 2C19 (Homo sapiens, UniProt P33261); assay: CYP450 inhibition, recombinant isoform; assay type: in vitro ADME
Chain of CYP450 2C19 (P33261 whole entry, canonical isoform): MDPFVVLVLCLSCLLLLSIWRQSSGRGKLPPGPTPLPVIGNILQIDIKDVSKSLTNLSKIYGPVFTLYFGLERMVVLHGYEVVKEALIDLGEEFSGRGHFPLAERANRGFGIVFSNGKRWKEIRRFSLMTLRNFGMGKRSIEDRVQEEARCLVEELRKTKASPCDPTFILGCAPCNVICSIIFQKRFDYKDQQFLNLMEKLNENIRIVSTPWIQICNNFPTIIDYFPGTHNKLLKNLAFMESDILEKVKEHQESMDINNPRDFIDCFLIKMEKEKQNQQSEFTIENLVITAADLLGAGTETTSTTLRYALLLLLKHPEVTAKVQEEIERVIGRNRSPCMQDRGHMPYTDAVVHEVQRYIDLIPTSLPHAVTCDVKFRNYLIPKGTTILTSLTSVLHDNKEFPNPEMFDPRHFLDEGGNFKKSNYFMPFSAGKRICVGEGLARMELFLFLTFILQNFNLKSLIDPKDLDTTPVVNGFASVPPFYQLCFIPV
In short: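 Recombinant human CYP450 isoforms were incubated with isoform-specific probe substrates; for CYP3A4 these were midazolam and testosterone. Inhibition was quantified by LC-MS/MS analysis of probe-substrate turnover.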

[14] = system: S. typhimurium strains TA1535, TA1537, TA98, TA100 and E. coli strain WP2 (uvrA); assay: GLP Salmonella–Escherichia coli/microsome plate incorporation; assay type: cell-based, Salmonella typhimurium; settings: two S. typhimurium strains (T98 and T100), only with Aroclor-induced rat liver S9
In short: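 GLP plate-incorporation mutagenicity test using S. typhimurium TA1535, TA1537, TA98 and TA100 and E. coli WP2 (uvrA). Each strain was run with and without a metabolic activation mix of Aroclor 1254–induced rat liver microsomes (S9). Read-out is revertant bacterial growth.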

[15] = system: Aβ42, Aβ40, Aβ38 in plasma, brain and CSF; assay: 9-d repeat-dose pharmacodynamics in male Sprague-Dawley rats; assay type: in vivo, rat; settings: 5 mg/kg po daily 9 d, 4 h post dose
In short: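 Male Sprague-Dawley rats, n = 14 per dose level, received vehicle (80% PEG 400, 20% water, 0.1% Tween 20) or test compound at 5, 25 or 50 mg/kg orally once daily for 9 d. Sampling was 4 h after the day-9 dose: plasma, brain extracts, and CSF from the cisterna magnum. Aβ38/40/42 were measured by MSD multiplex assay. Results are mean ± SEM, analysed by ANOVA.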

[16] = Single-dose i.v./po PK in cynomolgus macaques; assay type: in vivo, cynomolgus macaque; settings: for clearance: male, cynomolgus monkey, plasma, iv, 1 mg/kg
In short: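 Cynomolgus monkeys received a single i.v. dose of 1 mg/kg. Whole blood was collected at set time points and processed to plasma. Drug levels were measured with a bioanalytical method validated for NHP plasma. Clearance was derived from the plasma concentration–time data.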

histamine H1 = histamine H1 (Homo sapiens, UniProt P35367); assay: CEREP off-target radioligand binding panel; settings: read-out: inhibition of ligand binding
Chain of histamine H1 (P35367 whole entry): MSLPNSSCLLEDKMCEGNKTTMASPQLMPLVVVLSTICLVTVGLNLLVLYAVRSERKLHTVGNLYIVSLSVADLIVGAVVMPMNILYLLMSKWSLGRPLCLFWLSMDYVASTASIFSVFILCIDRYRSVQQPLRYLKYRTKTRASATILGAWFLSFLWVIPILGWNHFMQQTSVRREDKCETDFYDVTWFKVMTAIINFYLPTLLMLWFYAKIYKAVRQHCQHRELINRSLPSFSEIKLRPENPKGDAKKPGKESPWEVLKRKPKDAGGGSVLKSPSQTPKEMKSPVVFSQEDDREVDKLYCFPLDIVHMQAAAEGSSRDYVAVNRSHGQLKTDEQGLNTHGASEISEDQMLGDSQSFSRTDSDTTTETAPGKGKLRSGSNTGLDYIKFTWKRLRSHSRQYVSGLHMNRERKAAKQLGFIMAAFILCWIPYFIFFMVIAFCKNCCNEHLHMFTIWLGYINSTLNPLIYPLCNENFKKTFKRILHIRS
In short: as §3

[17] = GLP in vitro micronucleus evaluation; assay type: cell-based; settings: data not shown
[18] = Human PK and 50% effective dose projection

SMILES: COc1nc(-c2cc(C)c(N[C@@H](C)c3cc(F)cc(F)c3)nn2)ccc1-n1cnc(C)c1 [Compound 2, (S)-N-(1-(3,5-difluorophenyl)ethyl)-6-(6-methoxy-5-(4-methyl-1H-imidazol-1-yl)pyridin-2-yl)-4-methylpyridazin-3-amine]
- remaining at 0.5 h, 1 µM [1]: 91%
- remaining at 0.5 h, 1 µM [2]: 71%
- effect on electrocardiogram parameters, including corrected QT interval [3]: no significant effect
- in vivo mutagenicity (Pig-a mutant RBCs and RETs) [4]: negative
- remaining at 0.5 h, 1 µM [5]: 76%
- unbound average Ceffective ([6]; plasma unbound fraction 0.1%): ~0.58 ng/mL
- unbound average Ceffective ([6]; plasma unbound fraction 1.0%): 5.8 ng/mL
- AUC ([6]; rat, plasma): 13800 ng·h/mL
- % PPB M [7]: 99.9%
- inhibition at 10 µM (NK3): > 50%
- NOAEL at 7 d ([8]; both, Sprague-Dawley, rat, in vivo): ≥ 50 mg/kg
- safety margin over the efficacious dose (5 mg/kg) ([8]; rats, 7-d DRF): 10–20 fold
- inhibition at 10 µM (dopamine D1): > 50%
- Papp A→B (MDR1-MDCK permeability): 23.3 ×10⁻⁶ cm/s
- full-body necropsy and histopathology [9]: no overt evidence of toxicity
- weight gain ([9]; data not shown): no significant effect on weight gain
- major metabolites [10]: no major metabolites
- unique human metabolites [10]: absence of any unique human metabolites
- solubility kinetic [11]: < 1.3 µM
- % PPB H [12]: 99.8%
- inhibition at 10 µM (μ opioid receptors): > 50%
- elimination of detectable Aβ42 in brain [13]: 100%
- reduction in plasma Aβ42 levels [13]: > 90%
- IC50 (CYP450 2C19): 12 µM
- GLP Ames bacterial mutagenicity result [14]: positive
- Brain % Aβ42 ∆ vs vehicle (↓ reduction) [15]: 54%
- Brain %Aβ40 ∆ vs vehicle (↓ reduction) [15]: 29%
- CSF % Aβ42 ∆ vs vehicle (↓ reduction) [15]: 41%
- CSF %Aβ40 ∆ vs vehicle (↓ reduction) [15]: 29%
- Plasma % Aβ40 ∆ vs vehicle (↓ reduction) [15]: 57%
- Plasma % Aβ42 ∆ vs vehicle (↓ reduction) [15]: 78%
- CL as percent of reported hepatic blood flow ([16]; NHPs, hepatic blood flow 50 ml/min/kg): < 10%
- clearance ([16]; CL, NHPs): 5.5 mL/min/kg
- clearance ([16]; Cl, NHP): 5.52 mL/min/kg
- inhibition at 10 µM (histamine H1): > 50%
- GLP in vitro micronucleus evaluation [17]: negative
- fabs in humans (expected) [18]: ~90%
- predicted human CL ([18]; allometric scaling from mouse, rat, NHP): ~300 mL/h/kg
- AUC ([18]; human, plasma): 4320 ng·h/mL
